ChEMBL document CHEMBL3352508, “Discovery and early clinical development of 2-{6-[2-(3,5-dichloro-4-pyridyl)acetyl]-2,3-dimethoxyphenoxy}-N-propylacetamide (LEO 29102), a soft-drug inhibitor of phosphodiesterase 4 for topical treatment of atopic dermatitis” (J Med Chem, 2014)
In brackets after ≈: the same amount, converted by molar mass.

How the values were obtained:
[1] = target: 3',5'-cyclic-AMP phosphodiesterase 4D (Homo sapiens, UniProt Q08499); experiment: Inhibition of human recombinant PDE4D after 1 hr by SPA in presence of radioactively labeled cAMP
In short: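 Recombinant human PDE4D (NM_006203) incubated 1 h with test compound up to 10 μM, 1 × 10⁻⁵ M cAMP and 0.021 MBq radiolabelled cAMP tracer. Substrate cleavage read by binding of AMP product to SPA beads. IC₅₀ is the molar concentration giving 50% inhibition of cleavage relative to controls, reported as a range.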

PBMC = experiment: Inhibition of LPS-induced TNFalpha release in human PBMC preincubated for 30 mins before LPS stimulation measured after 18 hrs by TR-FRET assay; type: functional, cell-based
In short: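 PBMCs isolated from buffy coats (blood diluted 1:1 with saline, Lymphoprep). Supernatant TNF-α measured by TR-FRET (665/620 nm). IC₅₀ taken from inhibition curves, with LPS-stimulated and unstimulated wells as controls.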

[2] = Genotoxicity in p53 competent human TK6 cells after 24 hrs by GreenScreen HC assay; type: toxicity, cell-based; conditions: tk6, 24 h
[3] = target: Phosphodiesterase 3 (Homo sapiens) (UniProt Q14432+Q13370); experiment: Inhibition of PDE3 (unknown origin) at 1 uM; type: protein assay
[4] = target: Phosphodiesterase 1 (Homo sapiens) (UniProt P54750+Q01064+Q14123); experiment: Inhibition of PDE1 (unknown origin) at 1 uM; type: protein assay
[5] = target: cGMP-dependent 3',5'-cyclic phosphodiesterase (Homo sapiens) (UniProt O00408); experiment: Inhibition of PDE2 (unknown origin) at 1 uM
[6] = target: cGMP-specific 3',5'-cyclic phosphodiesterase (Homo sapiens) (UniProt O76074); experiment: Inhibition of PDE5 (unknown origin) at 1 uM
[7] = target: Dual 3',5'-cyclic-AMP and -GMP phosphodiesterase 11A (Homo sapiens) (UniProt Q9HCR9); experiment: Inhibition of PDE11 (unknown origin) at 1 uM
[8] = target: High affinity cGMP-specific 3',5'-cyclic phosphodiesterase 9A (Homo sapiens) (UniProt O76083); experiment: Inhibition of PDE9 (unknown origin) at 1 uM
[9] = target: Phosphodiesterase 8 (Homo sapiens) (UniProt O95263+O60658); experiment: Inhibition of PDE8 (unknown origin) at 1 uM; type: protein assay
[10] = target: High affinity 3',5'-cyclic-AMP phosphodiesterase 7A (Homo sapiens) (UniProt Q13946); experiment: Inhibition of PDE7 (unknown origin) at 1 uM
[11] = target: cAMP and cAMP-inhibited cGMP 3',5'-cyclic phosphodiesterase 10A (Homo sapiens) (UniProt Q9Y233); experiment: Inhibition of PDE10 (unknown origin) at 1 uM
[12] = AUC (0 to 48 hrs) in human at 2.5 mg/g cream administered as single topical dose up to 14 % body surface area; type: ADME, organism-based; set-up: time < 48 hr, dose 2.5 mg/g; conditions: plasma, 2500 mg/kg
In short: (§1)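 Healthy subjects, n = 6 per group, each given a single cutaneous dose of 2.5 mg/g cream. Treated body surface area was escalated (7, 14, 30, 53%) while the amount of cream per cm² was held constant. Plasma Cmax and AUC0–48h are reported as geometric means.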

Mus musculus [13] = experiment: Antiinflammatory activity in topical allergic contact dermatitis mouse model assessed as inhibition of TNFalpha in tissue at 0.001 mg administered topically; type: functional
[14] = Toxicity in iv dosed ferret assessed as signs of nausea measured up to 2 hrs post dose; type: organism-based, Mustela putorius furo; conditions: in vivo
In short: (§2)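 Ferrets dosed iv at 0.03–1.0 mg/kg alongside vehicle groups, then observed for 2 h. Recorded: emetic episodes and prodromic signs of nausea, number of animals retching and vomiting, latency to first retch and vomit, and counts of retches and vomits.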

[15] = Cmax in human at 2.5 mg/g cream administered as single topical dose up to 7 % body surface area; type: ADME, organism-based; set-up: dose 2.5 mg/g; conditions: in vivo, 2500 mg/kg; in short: as §1
[16] = Solubility of the compound in propylene glycol; type: physicochemical
In short: (§3)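 Compound shaken in each vehicle for 24 h at room temperature, centrifuged, and the supernatant concentration determined by HPLC.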

[17] = Solubility of the compound in medium chain triglyceride; type: physicochemical; in short: as §3
[18] = Solubility of the compound in propylene glycol-water at 50:50 ratio after 24 hrs at room temperature; type: physicochemical; conditions: propylene glycol-water 50:50; in short: as §3
[19] = Cmax in human at 2.5 mg/g cream administered as single topical dose up to 30 % body surface area; type: ADME, organism-based; set-up: dose 2.5 mg/g; conditions: in vivo, 2500 mg/kg; in short: as §1
Mus musculus [20] = experiment: Antiinflammatory activity in topical allergic contact dermatitis mouse model assessed as inhibition of TNFalpha in tissue at 0.01 mg administered topically; type: functional
Mus musculus [21] = experiment: Antiinflammatory activity in topical allergic contact dermatitis mouse model assessed as inhibition of TNFalpha in tissue at 0.1 mg administered topically; type: functional
[22] = AUC (0 to 48 hrs) in human at 2.5 mg/g cream administered as single topical dose up to 30 % body surface area; type: ADME, organism-based; set-up: time < 48 hr, dose 2.5 mg/g; conditions: plasma, 2500 mg/kg; in short: as §1
[23] = AUC (0 to 48 hrs) in human at 2.5 mg/g cream administered as single topical dose up to 53 % body surface area; type: ADME, organism-based; set-up: time < 48 hr, dose 2.5 mg/g; conditions: plasma, 2500 mg/kg; in short: as §1
[24] = Cmax in human at 2.5 mg/g cream administered as single topical dose up to 53 % body surface area; type: ADME, organism-based; set-up: dose 2.5 mg/g; conditions: in vivo, 2500 mg/kg; in short: as §1
[25] = Cmax in human at 2.5 mg/g cream administered as single topical dose up to 14 % body surface area; type: ADME, organism-based; set-up: dose 2.5 mg/g; conditions: in vivo, 2500 mg/kg; in short: as §1
Mus musculus [26] = experiment: Antiinflammatory activity in topical allergic contact dermatitis mouse model assessed as inhibition of TNFalpha in tissue compound administered topically; type: functional, organism-based
Homo sapiens = experiment: Toxicity in human assessed as emesis at 2.5 mg/g cream administered as single topical dose up to 7 to 53 % body surface area; type: organism-based; conditions: in vivo, topical_or_ocular
In short: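 First-in-man safety, tolerability and pharmacokinetic study with single ascending and multiple cutaneous doses of 2.5 mg/g cream. Dose was escalated by enlarging the treated body surface area up to 53%, and emesis cases were recorded.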

[27] = Solubility of the compound in propylene glycol-water at 75:25 ratio after 24 hrs at room temperature; type: physicochemical; conditions: propylene glycol-water 75:25; in short: as §3
[28] = Toxicity in iv dosed ferret assessed as emesis measured up to 2 hrs post dose; type: organism-based, Mustela putorius furo; conditions: in vivo; in short: as §2
[29] = Solubility of the compound in 20 % hydroxypropyl-beta-cyclodextrin in water after 1 hr at room temperature; type: physicochemical
In short: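 Compound shaken in the vehicle for 1 h at room temperature, centrifuged, and the supernatant concentration determined by HPLC.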

[30] = AUC (0 to 48 hrs) in human at 2.5 mg/g cream administered as single topical dose up to 7 % body surface area; type: ADME, organism-based; set-up: dose 2.5 mg/g, time < 48 hr; conditions: plasma, 2500 mg/kg; in short: as §1
[31] = Solubility of the compound in propylene glycol-water at 25:75 ratio after 24 hrs at room temperature; type: physicochemical; conditions: propylene glycol-water 25:75; in short: as §3
[32] = Solubility of the compound in 0.067 M phosphate buffer at pH 7.4; type: physicochemical
In short: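 Compound shaken in 0.067 M phosphate buffer, pH 7.4, for 24 h at room temperature; after centrifugation, supernatant concentration determined by HPLC.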

Sequence of 3',5'-cyclic-AMP phosphodiesterase 4D (Q08499 whole entry): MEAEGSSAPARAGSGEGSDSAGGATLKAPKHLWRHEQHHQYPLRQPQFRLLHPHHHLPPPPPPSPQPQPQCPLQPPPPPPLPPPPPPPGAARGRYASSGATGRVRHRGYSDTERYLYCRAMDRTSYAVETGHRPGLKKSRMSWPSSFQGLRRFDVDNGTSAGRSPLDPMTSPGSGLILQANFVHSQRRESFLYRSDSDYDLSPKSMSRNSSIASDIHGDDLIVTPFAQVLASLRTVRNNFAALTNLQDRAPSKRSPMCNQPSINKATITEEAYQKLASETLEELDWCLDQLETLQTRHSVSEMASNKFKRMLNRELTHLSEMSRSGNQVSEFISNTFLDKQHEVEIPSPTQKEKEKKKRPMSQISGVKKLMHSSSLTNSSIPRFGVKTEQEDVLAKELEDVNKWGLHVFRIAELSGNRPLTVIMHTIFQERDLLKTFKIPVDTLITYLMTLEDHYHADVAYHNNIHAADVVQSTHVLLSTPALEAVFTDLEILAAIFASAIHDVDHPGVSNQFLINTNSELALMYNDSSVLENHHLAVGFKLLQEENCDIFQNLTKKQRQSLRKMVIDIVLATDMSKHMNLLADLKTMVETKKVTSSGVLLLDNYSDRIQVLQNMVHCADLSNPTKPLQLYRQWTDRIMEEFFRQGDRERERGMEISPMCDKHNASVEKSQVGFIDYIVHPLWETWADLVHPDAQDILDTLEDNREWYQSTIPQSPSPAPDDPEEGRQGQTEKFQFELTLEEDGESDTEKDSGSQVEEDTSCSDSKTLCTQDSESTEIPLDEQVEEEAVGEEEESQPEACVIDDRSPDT
Sequence of High affinity 3',5'-cyclic-AMP phosphodiesterase 7A (Homo sapiens) (Q13946 whole entry): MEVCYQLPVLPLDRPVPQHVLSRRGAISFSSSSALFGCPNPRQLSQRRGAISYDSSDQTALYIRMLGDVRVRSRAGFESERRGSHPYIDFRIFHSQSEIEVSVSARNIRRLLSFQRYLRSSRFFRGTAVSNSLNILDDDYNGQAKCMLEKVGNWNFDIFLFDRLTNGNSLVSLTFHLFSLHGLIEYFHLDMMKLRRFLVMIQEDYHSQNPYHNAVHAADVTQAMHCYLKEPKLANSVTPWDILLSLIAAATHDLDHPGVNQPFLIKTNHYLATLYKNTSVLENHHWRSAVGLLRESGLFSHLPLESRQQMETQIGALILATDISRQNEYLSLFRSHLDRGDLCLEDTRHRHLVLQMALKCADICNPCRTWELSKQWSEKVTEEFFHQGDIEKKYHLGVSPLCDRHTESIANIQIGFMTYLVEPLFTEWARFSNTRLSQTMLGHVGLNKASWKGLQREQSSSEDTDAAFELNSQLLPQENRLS
Sequence of cGMP-dependent 3',5'-cyclic phosphodiesterase (Homo sapiens) (O00408 whole entry): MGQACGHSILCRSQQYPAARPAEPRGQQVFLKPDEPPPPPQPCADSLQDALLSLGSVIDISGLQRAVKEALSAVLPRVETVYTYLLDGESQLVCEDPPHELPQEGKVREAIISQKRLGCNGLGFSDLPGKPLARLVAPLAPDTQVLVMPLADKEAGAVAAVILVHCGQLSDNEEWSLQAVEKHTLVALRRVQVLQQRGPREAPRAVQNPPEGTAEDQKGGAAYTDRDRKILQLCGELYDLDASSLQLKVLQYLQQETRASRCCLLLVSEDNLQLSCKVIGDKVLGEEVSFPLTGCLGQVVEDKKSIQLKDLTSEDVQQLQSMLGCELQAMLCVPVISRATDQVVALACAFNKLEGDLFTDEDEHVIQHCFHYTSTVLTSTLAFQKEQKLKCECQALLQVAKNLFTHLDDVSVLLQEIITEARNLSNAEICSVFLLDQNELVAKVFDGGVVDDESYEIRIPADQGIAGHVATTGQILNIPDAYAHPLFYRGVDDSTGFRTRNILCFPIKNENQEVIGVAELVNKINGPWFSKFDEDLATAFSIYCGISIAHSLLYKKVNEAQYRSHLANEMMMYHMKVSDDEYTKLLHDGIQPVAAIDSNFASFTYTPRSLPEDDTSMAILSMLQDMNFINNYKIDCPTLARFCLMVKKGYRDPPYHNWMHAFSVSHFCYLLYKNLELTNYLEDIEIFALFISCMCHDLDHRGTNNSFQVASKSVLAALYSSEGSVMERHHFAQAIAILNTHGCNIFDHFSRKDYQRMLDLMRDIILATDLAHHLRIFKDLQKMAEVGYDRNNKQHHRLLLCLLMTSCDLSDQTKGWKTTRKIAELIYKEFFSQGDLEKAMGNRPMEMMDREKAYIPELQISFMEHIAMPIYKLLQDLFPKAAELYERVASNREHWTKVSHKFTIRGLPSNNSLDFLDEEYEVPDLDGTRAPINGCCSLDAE
Sequence of High affinity cGMP-specific 3',5'-cyclic phosphodiesterase 9A (Homo sapiens) (O76083 whole entry): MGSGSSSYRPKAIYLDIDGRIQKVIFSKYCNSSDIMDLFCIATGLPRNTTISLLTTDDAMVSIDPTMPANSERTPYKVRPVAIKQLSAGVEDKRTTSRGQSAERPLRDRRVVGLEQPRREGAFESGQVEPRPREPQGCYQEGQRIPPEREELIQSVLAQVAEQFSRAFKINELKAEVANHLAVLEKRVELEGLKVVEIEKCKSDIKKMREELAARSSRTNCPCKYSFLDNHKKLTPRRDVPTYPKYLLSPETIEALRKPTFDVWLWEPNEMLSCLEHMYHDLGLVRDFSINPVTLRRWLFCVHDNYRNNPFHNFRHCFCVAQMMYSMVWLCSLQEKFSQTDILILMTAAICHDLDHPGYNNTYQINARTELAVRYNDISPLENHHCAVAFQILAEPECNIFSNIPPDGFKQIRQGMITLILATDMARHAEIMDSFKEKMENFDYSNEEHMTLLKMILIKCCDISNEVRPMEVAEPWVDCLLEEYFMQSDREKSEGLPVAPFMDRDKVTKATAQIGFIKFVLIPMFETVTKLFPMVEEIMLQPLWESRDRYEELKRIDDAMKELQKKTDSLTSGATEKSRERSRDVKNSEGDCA
Sequence of cAMP and cAMP-inhibited cGMP 3',5'-cyclic phosphodiesterase 10A (Homo sapiens) (Q9Y233 whole entry): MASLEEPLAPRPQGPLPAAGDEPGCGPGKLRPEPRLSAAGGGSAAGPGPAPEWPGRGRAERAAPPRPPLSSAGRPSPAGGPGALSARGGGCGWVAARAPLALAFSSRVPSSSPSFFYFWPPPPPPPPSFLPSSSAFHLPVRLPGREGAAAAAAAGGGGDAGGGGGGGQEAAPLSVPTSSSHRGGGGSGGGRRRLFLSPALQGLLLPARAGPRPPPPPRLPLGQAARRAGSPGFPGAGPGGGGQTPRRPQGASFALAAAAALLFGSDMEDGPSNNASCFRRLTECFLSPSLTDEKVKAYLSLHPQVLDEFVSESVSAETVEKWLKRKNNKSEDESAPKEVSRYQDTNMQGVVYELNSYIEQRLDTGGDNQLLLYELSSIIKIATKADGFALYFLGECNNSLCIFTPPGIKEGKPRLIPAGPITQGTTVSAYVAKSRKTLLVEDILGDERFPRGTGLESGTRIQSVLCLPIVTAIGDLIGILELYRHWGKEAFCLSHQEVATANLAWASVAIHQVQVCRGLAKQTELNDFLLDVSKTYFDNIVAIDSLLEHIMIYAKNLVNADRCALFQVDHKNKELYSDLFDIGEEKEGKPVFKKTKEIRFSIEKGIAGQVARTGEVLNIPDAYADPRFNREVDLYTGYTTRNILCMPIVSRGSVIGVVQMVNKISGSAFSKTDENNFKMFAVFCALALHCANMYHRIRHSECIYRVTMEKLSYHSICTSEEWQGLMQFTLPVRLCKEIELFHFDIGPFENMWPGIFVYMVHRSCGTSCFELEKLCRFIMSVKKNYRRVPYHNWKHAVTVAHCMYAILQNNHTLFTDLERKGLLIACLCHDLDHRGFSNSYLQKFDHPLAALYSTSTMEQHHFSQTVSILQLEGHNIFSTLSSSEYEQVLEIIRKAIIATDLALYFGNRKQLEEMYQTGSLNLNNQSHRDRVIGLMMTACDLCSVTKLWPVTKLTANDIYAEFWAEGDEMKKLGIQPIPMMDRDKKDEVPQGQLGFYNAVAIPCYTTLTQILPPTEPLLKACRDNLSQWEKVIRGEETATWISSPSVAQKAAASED
Sequence of Dual 3',5'-cyclic-AMP and -GMP phosphodiesterase 11A (Homo sapiens) (Q9HCR9 whole entry, looked up): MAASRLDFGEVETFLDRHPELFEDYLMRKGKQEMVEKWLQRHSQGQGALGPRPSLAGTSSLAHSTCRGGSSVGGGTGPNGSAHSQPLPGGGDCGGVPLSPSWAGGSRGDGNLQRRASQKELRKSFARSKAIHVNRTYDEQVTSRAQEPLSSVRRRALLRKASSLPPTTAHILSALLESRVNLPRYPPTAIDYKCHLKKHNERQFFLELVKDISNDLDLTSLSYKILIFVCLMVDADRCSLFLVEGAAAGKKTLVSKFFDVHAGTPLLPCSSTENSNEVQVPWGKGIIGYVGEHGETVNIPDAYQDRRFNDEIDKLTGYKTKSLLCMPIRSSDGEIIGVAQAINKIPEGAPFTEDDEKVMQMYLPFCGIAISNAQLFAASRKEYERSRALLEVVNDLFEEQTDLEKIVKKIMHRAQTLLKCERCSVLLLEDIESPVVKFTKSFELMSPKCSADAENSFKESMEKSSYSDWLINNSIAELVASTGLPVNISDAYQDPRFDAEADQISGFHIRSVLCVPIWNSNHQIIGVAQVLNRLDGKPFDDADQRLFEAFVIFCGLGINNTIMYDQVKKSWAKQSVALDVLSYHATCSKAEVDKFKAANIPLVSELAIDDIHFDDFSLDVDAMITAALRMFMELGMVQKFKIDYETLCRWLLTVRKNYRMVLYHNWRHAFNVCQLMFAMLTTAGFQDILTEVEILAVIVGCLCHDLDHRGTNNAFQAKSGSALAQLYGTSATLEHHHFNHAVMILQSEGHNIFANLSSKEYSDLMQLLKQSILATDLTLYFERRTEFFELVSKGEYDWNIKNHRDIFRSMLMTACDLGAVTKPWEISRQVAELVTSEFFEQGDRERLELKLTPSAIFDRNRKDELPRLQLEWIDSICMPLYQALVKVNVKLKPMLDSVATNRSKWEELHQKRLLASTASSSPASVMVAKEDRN

COc1ccc(C(=O)Cc2c(Cl)cncc2Cl)c(OCC(N)=O)c1OC
IC50 [1]: 20 nM | IC50 (PBMC): 55 nM

CNC(=O)c1ccc(CCOc2c(C(=O)Cc3c(Cl)cncc3Cl)ccc(OC)c2OC)cc1
IC50 [1]: 11 nM | IC50 (PBMC): 12 nM

COc1ccc(C(=O)Cc2c(Cl)cncc2Cl)c(OCCCc2ccccc2)c1OC
IC50 [1]: 45 nM | IC50 (PBMC): 230 nM

COc1ccc(C(=O)Cc2c(Cl)cncc2Cl)c(OC)c1OC
IC50 [1]: 110 nM | IC50 (PBMC): 436 nM

COc1ccc(C(=O)Cc2c(Cl)cncc2Cl)c(OCc2ccccc2)c1OC
IC50 [1]: 63 nM | IC50 (PBMC): 159 nM

COCCNC(=O)COc1c(C(=O)Cc2c(Cl)cncc2Cl)ccc(OC)c1OC
IC50 [1]: 13 nM | IC50 (PBMC): 17 nM | Activity [2]: Non-toxic

CCOc1c(OC)ccc(C(=O)Cc2c(Cl)cncc2Cl)c1OC
IC50 [1]: 81 nM | IC50 (PBMC): 259 nM

COc1ccc(C(=O)Cc2c(Cl)cncc2Cl)c(OCC(=O)O)c1OC
inhibition [3]: < 10% | inhibition [4]: < 10% | inhibition [5]: < 10% | IC50 [1]: 3760 nM | inhibition [6]: < 10% | IC50 (PBMC): > 10000 nM | inhibition [7]: < 10% | inhibition [8]: < 10% | inhibition [9]: < 10% | inhibition [10]: < 10% | inhibition [11]: < 10%

COc1ccc(C(=O)Cc2c(Cl)cncc2Cl)c(OCCc2ccc(C(=O)O)cc2)c1OC
IC50 [1]: 17 nM | IC50 (PBMC): 135 nM

COc1ccc(C(=O)Nc2c(Cl)cncc2Cl)c(OC)c1OC
IC50 [1]: 3790 nM | IC50 (PBMC): > 5000 nM

COc1ccc(C(=O)Nc2c(Cl)cncc2Cl)cc1OC
IC50 [1]: 17 nM | IC50 (PBMC): 19 nM

COc1ccc(C(=O)Cc2c(Cl)cncc2Cl)c(OCC(=O)N(C)c2ccccc2)c1OC
IC50 [1]: 61 nM | IC50 (PBMC): 113 nM

CCCNC(=O)COc1c(C(=O)Cc2c(Cl)cncc2Cl)ccc(OC)c1OC
inhibition [3]: < 10% | AUC(0-t) at 48 h [12]: 14.9 ng·h/mL | inhibition (INH) (Mus musculus [13]): 33% | inhibition [4]: < 10% | MTD at 2 h [14]: 1 mg/kg | Cmax [15]: 0.279 ng/mL | inhibition [5]: < 10% | IC50 [1]: 5 nM | solubility [16]: 24000 µg/mL (≈ 54.4 mM) | inhibition [6]: < 10% | solubility [17]: 6700 µg/mL (≈ 15.2 mM) | solubility at 24 h [18]: 1300 µg/mL | Cmax [19]: 2.39 ng/mL | IC50 (PBMC): 16 nM | inhibition (INH) (Mus musculus [20]): 91% | inhibition (INH) (Mus musculus [21]): 100% | AUC(0-t) at 48 h [22]: 49.2 ng·h/mL | AUC(0-t) at 48 h [23]: 100 ng·h/mL | Cmax [24]: 5.07 ng/mL | Cmax [25]: 0.754 ng/mL | inhibition (Mus musculus [26]): Dose-dependent effect | Activity (Homo sapiens): Non-toxic | solubility at 24 h [27]: 5600 µg/mL | MTD at 2 h [28]: 1 mg/kg | inhibition [7]: < 10% | inhibition [8]: < 10% | solubility at 1 h [29]: 220 µg/mL (≈ 0.499 mM) | AUC(0-t) at 48 h [30]: 5.45 ng·h/mL | solubility at 24 h [31]: 135 µg/mL | inhibition [9]: < 10% | solubility [32]: 14 µg/mL (≈ 0.0317 mM) | inhibition [10]: < 10% | inhibition [11]: < 10%
